Measured values from ChEMBL document CHEMBL1159102, “Design, synthesis, and evaluation of 2-aryl-7-(3',4'-dialkoxyphenyl)-pyrazolo[1,5-a]pyrimidines as novel PDE-4 inhibitors” (Bioorg Med Chem Lett, 2010).
Activity calls are given as the source filed them. The calls are words filed in the database; no cut-off is given here.

Tests used:
[1] = target: T1, 3',5'-cyclic-AMP phosphodiesterase 4D (Homo sapiens, UniProt Q08499); test: Inhibition of human PDE4D
[2] = Inhibition of PDE4
[3] = Inhibition of PDE3
[4] = target: cGMP-specific 3',5'-cyclic phosphodiesterase (Homo sapiens, UniProt O76074); test: Inhibition of PDE5
[5] = Inhibition of PDE7
[6] = target: T1, 3',5'-cyclic-AMP phosphodiesterase 4D; test: Inhibition of human PDE4D in U937 cells assessed as cAMP level at 20 uM relative to control; type: cell-based; set-up: scale not given: the % may be the effect or the level left; conditions: U-937
In short: (§1)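 cAMP content of U937 cells was measured after compound exposure and reported as a percentage of the untreated control level. Separately, an EC50 was derived for cAMP accumulation in the same cells.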

[7] = target: T1, 3',5'-cyclic-AMP phosphodiesterase 4D; test: Inhibition of human PDE4D in U937 cells assessed as cAMP level at 10 uM relative to control; type: cell-based; set-up: scale not given: the % may be the effect or the level left; conditions: U-937; in short: as §1
[8] = target: T1, 3',5'-cyclic-AMP phosphodiesterase 4D; test: Inhibition of human PDE4D in U937 cells assessed as cAMP accumulation; type: cell-based, U-937; in short: as §1
Mus musculus [9] = test: Inhibition of ovalbumin-induced airway hyperresponsiveness in mouse at 100 mg/kg measured after 48 hrs of ovalbumin challenge; type: functional, organism-based; set-up: dose 100 mg/kg
Mus musculus [10] = test: Inhibition of ovalbumin-induced eosinophil peroxidase activity in mouse bronchoalveolar lavage fluid at 100 mg/kg measured after 62 hrs of ovalbumin challenge relative to control; type: functional; conditions: Lung
In short: (§2)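 Mice received an ovalbumin inhalation challenge, with compounds given in 0.5% CMC vehicle. Bronchoalveolar lavage fluid was collected 62 h after OVA inhalation, and eosinophil peroxidase activity was measured as a marker of eosinophil infiltration. Data are mean ± SD, n = 9–10 per group, compared with the vehicle group.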

Mus musculus [11] = test: Inhibition of ovalbumin-induced airway hyperresponsiveness in mouse at 30 mg/kg measured after 48 hrs of ovalbumin challenge; type: functional, organism-based; set-up: dose 30 mg/kg
Mus musculus [12] = test: Inhibition of ovalbumin-induced eosinophil peroxidase activity in mouse bronchoalveolar lavage fluid at 30 mg/kg measured after 62 hrs of ovalbumin challenge relative to control; type: functional; conditions: Lung; in short: as §2

T1 sequence (Q08499 whole entry): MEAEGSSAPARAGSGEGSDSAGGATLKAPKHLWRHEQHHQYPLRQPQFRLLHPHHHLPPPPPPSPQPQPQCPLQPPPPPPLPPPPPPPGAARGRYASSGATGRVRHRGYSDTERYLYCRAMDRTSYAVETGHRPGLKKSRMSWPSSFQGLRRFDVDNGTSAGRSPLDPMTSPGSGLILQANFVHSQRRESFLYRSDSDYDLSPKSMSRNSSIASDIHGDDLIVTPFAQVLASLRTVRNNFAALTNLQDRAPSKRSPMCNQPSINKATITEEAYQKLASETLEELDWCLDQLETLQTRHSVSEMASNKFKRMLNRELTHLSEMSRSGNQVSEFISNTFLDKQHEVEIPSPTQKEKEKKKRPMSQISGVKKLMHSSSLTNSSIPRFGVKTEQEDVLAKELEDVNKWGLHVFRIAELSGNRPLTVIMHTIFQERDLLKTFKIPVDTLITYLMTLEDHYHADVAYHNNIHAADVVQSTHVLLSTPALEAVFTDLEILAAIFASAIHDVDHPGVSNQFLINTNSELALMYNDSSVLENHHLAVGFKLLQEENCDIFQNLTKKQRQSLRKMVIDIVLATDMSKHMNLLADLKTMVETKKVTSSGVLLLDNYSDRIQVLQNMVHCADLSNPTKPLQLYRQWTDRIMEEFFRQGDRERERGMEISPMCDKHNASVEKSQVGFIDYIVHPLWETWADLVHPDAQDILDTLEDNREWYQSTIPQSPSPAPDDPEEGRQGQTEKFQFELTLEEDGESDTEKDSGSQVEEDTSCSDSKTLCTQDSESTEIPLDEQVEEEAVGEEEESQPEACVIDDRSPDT

| Structure (SMILES) | IC50 [1] | also measured |
| --- | --- | --- |
| COCCOC(=O)c1cccc(-c2cc3nccc(-c4ccc(OC(F)F)c(OCC5CC5)c4)n3n2)c1 | 160 nM |  |
| CC(=O)Oc1cccc(-c2cc3nccc(-c4ccc(OC(F)F)c(OCC5CC5)c4)n3n2)c1 | 18 nM |  |
| CS(=O)(=O)CNc1cccc(-c2cc3nccc(-c4ccc(OC(F)F)c(OCC5CC5)c4)n3n2)c1 | 32 nM |  |
| FC(F)Oc1ccc(-c2ccnc3cc(-c4cccnc4)nn23)cc1OCC1CC1 | 27 nM | IC50 [2]: 9 nM; IC50 [3]: > 5000 nM; IC50 [4]: 3500 nM; IC50 [5]: 3000 nM |
| CN(C)c1cccc(-c2cc3nccc(-c4ccc(OC(F)F)c(OCC5CC5)c4)n3n2)c1 | 120 nM |  |
| COc1ccc(-c2cc3nccc(-c4ccc(OC)c(OC5CCCC5)c4)n3n2)cc1 | 60 nM |  |
| CC(C)(C)OC(=O)N1CCN(c2cccc(-c3cc4nccc(-c5ccc(OC(F)F)c(OCC6CC6)c5)n4n3)c2)CC1 | 54 nM |  |
| Oc1cccc(-c2cc3nccc(-c4ccc(OC(F)F)c(OCC5CC5)c4)n3n2)c1 | 21 nM |  |
| FC(F)Oc1ccc(-c2ccnc3cc(-c4cccc(C(F)F)c4)nn23)cc1OCC1CC1 | 39 nM |  |
| COc1ccc(-c2cc3nccc(-c4ccc(OC(F)F)c(OCC5CC5)c4)n3n2)cc1O | 32 nM |  |
| CCN(CC)C(=O)c1cccc(-c2cc3nccc(-c4ccc(OC(F)F)c(OCC5CC5)c4)n3n2)c1 | 67 nM |  |
| Fc1cccc(-c2cc3nccc(-c4ccc(OC(F)F)c(OCC5CC5)c4)n3n2)c1 | 100 nM |  |
| COc1ccc(-c2ccnc3cc(-c4cccc(Br)c4)nn23)cc1OC1CCCC1 | 30 nM | Activity [6]: 11.4% |
| COc1ccc(-c2ccnc3cc(-c4ccccc4OC)nn23)cc1OC1CCCC1 | 70 nM |  |
| N#CCCNc1cccc(-c2cc3nccc(-c4ccc(OC(F)F)c(OCC5CC5)c4)n3n2)c1 | 83 nM |  |
| CNc1cccc(-c2cc3nccc(-c4ccc(OC(F)F)c(OCC5CC5)c4)n3n2)c1 | 40 nM |  |
| CC(C)(C)NC(=O)c1cccc(-c2cc3nccc(-c4ccc(OC(F)F)c(OCC5CC5)c4)n3n2)c1 | 44 nM |  |
| COc1cccc(-c2cc3nccc(-c4ccc(OC(F)F)c(OCC5CC5)c4)n3n2)c1 | 30 nM | Activity [7]: 44.4% |
| FC(F)Oc1ccc(-c2ccnc3cc(-c4cc(Cl)ccc4Cl)nn23)cc1OCC1CC1 | 200 nM |  |
| FC(F)Oc1ccc(-c2ccnc3cc(-c4cccc(Cl)c4)nn23)cc1OCC1CC1 | 36 nM |  |
| N#CNc1cccc(-c2cc3nccc(-c4ccc(OC(F)F)c(OCC5CC5)c4)n3n2)c1 | 40 nM |  |
| FC(F)Oc1ccc(-c2ccnc3cc(-c4cccc(-n5cnnn5)c4)nn23)cc1OCC1CC1 | 44 nM |  |
| CCNC(=O)c1cccc(-c2cc3nccc(-c4ccc(OC(F)F)c(OCC5CC5)c4)n3n2)c1 | 28 nM |  |
| C=CCOc1cccc(-c2cc3nccc(-c4ccc(OC(F)F)c(OCC5CC5)c4)n3n2)c1 | 32 nM |  |
| COc1cc(OC)cc(-c2cc3nccc(-c4ccc(OC(F)F)c(OCC5CC5)c4)n3n2)c1 | 29 nM |  |
| COc1ccc(-c2ccnc3cc(-c4cc(Cl)ccc4Cl)nn23)cc1OC1CCCC1 | 30 nM |  |

| Structure (SMILES) | IC50 [1] | also measured |
| --- | --- | --- |
| FC(F)Oc1ccc(-c2ccnc3cc(-c4cc(Cl)cc(Cl)c4)nn23)cc1OCC1CC1 | 100 nM |  |
| COc1ccc(-c2cc3nccc(-c4ccc(OC(F)F)c(OCC5CC5)c4)n3n2)cc1OC | 25 nM |  |
| CC(C)OC(=O)c1cccc(-c2cc3nccc(-c4ccc(OC(F)F)c(OCC5CC5)c4)n3n2)c1 | 40 nM |  |
| CCOc1cccc(-c2cc3nccc(-c4ccc(OC(F)F)c(OCC5CC5)c4)n3n2)c1 | 48 nM |  |
| FC(F)Oc1ccc(-c2ccnc3cc(-c4cccc(I)c4)nn23)cc1OCC1CC1 | 6 nM | Activity [7]: 19.8%; IC50 [3]: 2000 nM; IC50 [4]: > 5000 nM; IC50 [5]: > 5000 nM |
| COc1ccc(-c2ccnc3cc(-c4cccc(Cl)c4)nn23)cc1OC1CCCC1 | 20 nM | Activity [6]: 19.7% |
| COC(=O)c1cccc(-c2cc3nccc(-c4ccc(OC(F)F)c(OCC5CC5)c4)n3n2)c1 | 37 nM |  |
| COc1ccc(-c2ccnc3cc(-c4ccc(Cl)cc4)nn23)cc1OC1CCCC1 | 90 nM |  |
| O=C(c1cccc(-c2cc3nccc(-c4ccc(OC(F)F)c(OCC5CC5)c4)n3n2)c1)N1CCCCC1 | 65 nM |  |
| COc1ccc(-c2ccnc3cc(-c4ccc(Br)cc4)nn23)cc1OC1CCCC1 | 130 nM |  |
| CN(C)C(=O)c1cccc(-c2cc3nccc(-c4ccc(OC(F)F)c(OCC5CC5)c4)n3n2)c1 | 23 nM |  |
| [O-][n+]1cccc(-c2cc3nccc(-c4ccc(OC(F)F)c(OCC5CC5)c4)n3n2)c1 | 42 nM | EC50 [8]: 1610 nM; IC50 [2]: 26 nM; IC50 [3]: > 5000 nM; IC50 [4]: > 5000 nM; IC50 [5]: > 5000 nM; inhibition (Mus musculus [9]): Active; inhibition in vivo at 100 mg/kg (Mus musculus [10]): 50% |
| COc1cccc(-c2cc3nccc(-c4ccc(OC)c(OC5CCCC5)c4)n3n2)c1 | 40 nM | Activity [6]: 20.1% |
| O=C(O)c1cccc(-c2cc3nccc(-c4ccc(OC(F)F)c(OCC5CC5)c4)n3n2)c1 | 9 nM |  |
| NC(=O)Nc1cccc(-c2cc3nccc(-c4ccc(OC(F)F)c(OCC5CC5)c4)n3n2)c1 | 150 nM |  |
| FC(F)Oc1ccc(-c2ccnc3cc(-c4cccc(Br)c4)nn23)cc1OCC1CC1 | 13 nM | Activity [7]: 57.1% |
| O=C(Nc1c(Cl)cncc1Cl)c1ccc(OC(F)F)c(OCC2CC2)c1 [ROFLUMILAST] |  | inhibition (Mus musculus [11]): Active; inhibition in vivo at 30 mg/kg (Mus musculus [12]): 50% |
| FC(F)Oc1ccc(-c2ccnc3cc(-c4cccc(C(F)(F)F)c4)nn23)cc1OCC1CC1 | 190 nM |  |
| FC(F)Oc1ccc(-c2ccnc3cc(-c4cccc(N5CCCCC5)c4)nn23)cc1OCC1CC1 | 100 nM |  |
| CN(CCN)c1cccc(-c2cc3nccc(-c4ccc(OC(F)F)c(OCC5CC5)c4)n3n2)c1 | 47 nM |  |
| Nc1cccc(-c2cc3nccc(-c4ccc(OC(F)F)c(OCC5CC5)c4)n3n2)c1 | 46 nM |  |
| CC(C)Oc1cccc(-c2cc3nccc(-c4ccc(OC(F)F)c(OCC5CC5)c4)n3n2)c1 | 46 nM |  |
| COc1ccc(-c2ccnc3cc(-c4ccccc4)nn23)cc1OC1CCCC1 | 70 nM |  |
| COc1ccc(-c2ccnc3cc(-c4ccccc4Br)nn23)cc1OC1CCCC1 | 140 nM |  |
| FC(F)Oc1ccc(-c2ccnc3cc(-c4ccccc4)nn23)cc1OCC1CC1 | 130 nM |  |
